Results published in ChEMBL document CHEMBL2034842, “Synthesis, anti-Candida activity, and cytotoxicity of new (4-(4-iodophenyl)thiazol-2-yl)hydrazine derivatives” (Eur J Med Chem, 2012).
Converted amounts (≈) assume the structure as drawn.

Experiments:
Klebsiella pneumoniae = assay: Antibacterial activity against Klebsiella pneumoniae after 18 to 22 hrs by […]; type: functional
[1] = Antiproliferative activity against human Hep2 cells assessed as cell survival fraction at 10 ug/mL after 24 hrs by MTT assay; type: cell-based; conditions: HEp-2 cells, read-out: Survival
Method in brief: (§1)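 Hep2 (human laryngeal carcinoma) cells maintained in DMEM + 10% FBS + 1% pen/strep, 37 °C, 5% CO2. Seeded in triplicate at 1 × 10^5/well in serum-free medium and exposed 24 h at 37 °C to six compound concentrations (100–0.05). DMSO stock diluted in medium, final DMSO ≤0.5%. MTT reagent added for 2 h at 37 °C, then detergent for 2 h at RT in the dark. Read as OD550 minus OD650.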

Pichia kudriavzevii = assay: Antifungal activity against 3 strains of Candida krusei after 24 hrs by […]; type: functional
[2] = Cytotoxicity against human Hep2 cells assessed as cell survival fraction at 0.5 ug/mL after 24 hrs by trypan blue exclusion method; type: cell-based; conditions: HEp-2 cells, read-out: Survival
Method in brief: (§2)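 Hep2 cells grown in DMEM + 10% FBS + 1% pen/strep at 37 °C, 5% CO2, used at 60–70% confluency. Exponential-phase cells (1 × 10^5/mL) incubated 24 h with six concentrations (100–0.05), final DMSO ≤0.5%. Controls were cells alone or cells + DMSO, with 1 mM sodium nitroprusside as positive control. Cells scraped off, mixed 1:1 with 0.4% trypan blue and counted on a hemocytometer by two operators. Blue cells were scored dead; results given as % viable cells.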

[3] = Antiproliferative activity against human Hep2 cells assessed as cell survival fraction at 0.05 ug/mL after 24 hrs by MTT assay; type: cell-based; conditions: HEp-2 cells, read-out: Survival; method in brief: as §1
Escherichia coli = assay: Antibacterial activity against Escherichia coli after 18 to 22 hrs by […]; type: functional
Staphylococcus warneri = assay: Antibacterial activity against Staphylococcus warneri after 18 to 22 hrs by […]; type: functional
[4] = Cytotoxicity against human Hep2 cells assessed as cell survival fraction at 100 ug/mL after 24 hrs by trypan blue exclusion method; type: cell-based; conditions: HEp-2 cells, read-out: Survival; method in brief: as §2
Enterococcus faecalis = assay: Antibacterial activity against Enterococcus faecalis after 18 to 22 hrs by […]; type: functional
Klebsiella aerogenes = assay: Antibacterial activity against Enterobacter aerogenes after 18 to 22 hrs by […]; type: functional
Proteus vulgaris = assay: Antibacterial activity against Proteus vulgaris after 18 to 22 hrs by […]; type: functional
[Candida] sake = Antifungal activity against 2 strains of Candida sake after 24 hrs by […]; type: functional; conditions: Fermentozyma sake
[5] = Cytotoxicity against human Hep2 cells assessed as cell survival fraction at 0.05 ug/mL after 24 hrs by trypan blue exclusion method; type: cell-based; conditions: HEp-2 cells, read-out: Survival; method in brief: as §2
Nakaseomyces glabratus = assay: Antifungal activity against 4 strains of Candida glabrata after 24 hrs by […]; type: functional
[6] = Antiproliferative activity against human Hep2 cells assessed as cell survival fraction at 50 ug/mL after 24 hrs by MTT assay; type: cell-based; conditions: HEp-2 cells, read-out: Survival; method in brief: as §1
Streptococcus pyogenes = assay: Antibacterial activity against Streptococcus pyogenes after 18 to 22 hrs by […]; type: functional
[7] = Antiproliferative activity against human Hep2 cells assessed as cell survival fraction at 0.5 ug/mL after 24 hrs by MTT assay; type: cell-based; conditions: HEp-2 cells, read-out: Survival; method in brief: as §1
HEp-2 [8] = assay: Antiproliferative activity against human Hep2 cells assessed as cell survival fraction after 24 hrs by MTT assay; type: cell-based; conditions: HEp-2, 24 h
Method in brief: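 Hep2 laryngeal carcinoma cells seeded in triplicate at 1 × 10^5/well in serum-free DMEM. Exposed 24 h at 37 °C, 5% CO2, to six concentrations ([…]); DMSO ≤0.5%. MTT reagent added for 2 h at 37 °C, then detergent for 2 h at room temperature in the dark. OD550 minus OD650 read. EC50 from ≥3 independent experiments.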

[9] = Antiproliferative activity against human Hep2 cells assessed as cell survival fraction at 5 ug/mL after 24 hrs by MTT assay; type: cell-based; conditions: HEp-2 cells, read-out: Survival; method in brief: as §1
Staphylococcus aureus = assay: Antibacterial activity against Staphylococcus aureus after 18 to 22 hrs by […]; type: functional
[10] = Antiproliferative activity against human Hep2 cells assessed as cell survival fraction at 100 ug/mL after 24 hrs by MTT assay; type: cell-based; conditions: HEp-2 cells, read-out: Survival; method in brief: as §1
Candida parapsilosis = assay: Antifungal activity against 4 strains of Candida parapsilosis after 24 hrs by […]; type: functional; conditions: Lodderomyces parapsilosis
Candida tropicalis = assay: Antifungal activity against 4 strains of Candida tropicalis after 24 hrs by […]; type: functional
[11] = Cytotoxicity against human Hep2 cells assessed as cell survival fraction at 5 ug/mL after 24 hrs by trypan blue exclusion method; type: cell-based; conditions: HEp-2 cells, read-out: Survival; method in brief: as §2
Candida albicans = assay: Antifungal activity against 10 strains of Candida albicans after 24 hrs by […]; type: functional
[12] = Cytotoxicity against human Hep2 cells assessed as cell survival fraction at 50 ug/mL after 24 hrs by trypan blue exclusion method; type: cell-based; conditions: HEp-2 cells, read-out: Survival; method in brief: as §2
[13] = Cytotoxicity against human Hep2 cells assessed as cell survival fraction at 10 ug/mL after 24 hrs by trypan blue exclusion method; type: cell-based; conditions: HEp-2 cells, read-out: Survival; method in brief: as §2
HEp-2 [14] = assay: Cytotoxicity against human Hep2 cells assessed as cell survival fraction after 24 hrs by trypan blue exclusion method; type: cell-based; conditions: HEp-2, 24 h
Method in brief: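 Hep2 cells in DMEM with 10% FBS and 1% penicillin-streptomycin, at 37 °C, 5% CO2, grown to 60–70% confluency. Seeded at 1 × 10^5/mL and exposed 24 h to six concentrations ([…]); DMSO ≤0.5%. Controls were cells alone, cells with DMSO, and 1 mM nitroprusside. Scraped cells mixed 1:1 with 0.4% trypan blue; blue cells counted as dead by hemocytometer, two operators. EC50 from ≥3 independent experiments.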

Compound	MIC (Klebsiella pneumoniae) [µg/mL]	viability at 24 h, 10 ug/mL [1] [%]	MIC (Pichia kudriavzevii) [µg/mL]	viability at 24 h, 0.5 ug/mL [2] [%]	viability at 24 h, 0.05 ug/mL [3] [%]	MIC (Escherichia coli) [µg/mL]	MIC (Staphylococcus warneri) [µg/mL]	viability at 24 h, 100 ug/mL [4] [%]	MIC (Enterococcus faecalis) [µg/mL]	MIC (Klebsiella aerogenes) [µg/mL]	MIC (Proteus vulgaris) [µg/mL]	MIC ([Candida] sake) [µg/mL]	viability at 24 h, 0.05 ug/mL [5] [%]	MIC (Nakaseomyces glabratus) [µg/mL]	viability at 24 h, 50 ug/mL [6] [%]	MIC (Streptococcus pyogenes) [µg/mL]	MIC (Staphylococcus aureus) [µg/mL]	MIC (Candida parapsilosis) [µg/mL]	MIC (Candida tropicalis) [µg/mL]	MIC (Candida albicans) [µg/mL]	also measured
CCC/C(C)=N/Nc1nc(-c2ccc(I)cc2)cs1	32 (≈ 83.1 µM)	68	4 (≈ 10.4 µM)	75	100	> 128	32 (≈ 83.1 µM)	60	32 (≈ 83.1 µM)	> 128	> 128	32 (≈ 83.1 µM)	92	2 (≈ 5.19 µM)	62	4 (≈ 10.4 µM)	32 (≈ 83.1 µM)	2 (≈ 5.19 µM)	0.5 (≈ 1.3 µM)	0.25 (≈ 0.649 µM)	viability at 24 h, 0.5 ug/mL [7]: 98%; EC50 (HEp-2 [8]): 45 µg/mL (≈ 117 µM); viability at 24 h, 5 ug/mL [9]: 72%; viability at 24 h, 100 ug/mL [10]: 0%; viability at 24 h, 5 ug/mL [11]: 65%; viability at 24 h, 50 ug/mL [12]: 63%; viability at 24 h, 10 ug/mL [13]: 60%
CCC(CC)=NNc1nc(-c2ccc(I)cc2)cs1	16 (≈ 41.5 µM)	90	256 (≈ 664 µM)	85	95	32 (≈ 83.1 µM)	32 (≈ 83.1 µM)	58	32 (≈ 83.1 µM)	16 (≈ 41.5 µM)	32 (≈ 83.1 µM)	256 (≈ 664 µM)	92	2 (≈ 5.19 µM)	45	32 (≈ 83.1 µM)	> 128	2 (≈ 5.19 µM)	0.5 (≈ 1.3 µM)	0.25 (≈ 0.649 µM)	viability at 24 h, 0.5 ug/mL [7]: 92%; EC50 (HEp-2 [8]): 50 µg/mL (≈ 130 µM); viability at 24 h, 5 ug/mL [9]: 90%; viability at 24 h, 100 ug/mL [10]: 10%; viability at 24 h, 5 ug/mL [11]: 80%; viability at 24 h, 50 ug/mL [12]: 63%; viability at 24 h, 10 ug/mL [13]: 67%
CCCCC/C(C)=N/Nc1nc(-c2ccc(I)cc2)cs1	> 128	89	2 (≈ 4.84 µM)	95	100	> 128	32 (≈ 77.4 µM)	33	32 (≈ 77.4 µM)	> 128	> 128	32 (≈ 77.4 µM)	98	2 (≈ 4.84 µM)	22	8 (≈ 19.4 µM)	32 (≈ 77.4 µM)	2 (≈ 4.84 µM)	0.5 (≈ 1.21 µM)	0.25 (≈ 0.605 µM)	viability at 24 h, 0.5 ug/mL [7]: 100%; EC50 (HEp-2 [8]): 42 µg/mL (≈ 102 µM); viability at 24 h, 5 ug/mL [9]: 90%; EC50 (HEp-2 [14]): 62 µg/mL (≈ 150 µM); viability at 24 h, 100 ug/mL [10]: 0%; viability at 24 h, 5 ug/mL [11]: 90%; viability at 24 h, 50 ug/mL [12]: 42%; viability at 24 h, 10 ug/mL [13]: 83%
Ic1ccc(-c2csc(N/N=C/c3c[nH]c4ccccc34)n2)cc1	> 128	–	4 (≈ 9 µM)	–	–	> 128	32 (≈ 72 µM)	–	4 (≈ 9 µM)	> 128	> 128	4 (≈ 9 µM)	–	4 (≈ 9 µM)	–	4 (≈ 9 µM)	32 (≈ 72 µM)	0.5 (≈ 1.13 µM)	2 (≈ 4.5 µM)	0.5 (≈ 1.13 µM)	–
